# Bioassay records from PubChem.
# Only some compounds are listed: those with a hit (about 5.1% of all), similar ones and a draw of the others.
# STAT1 act – STAT1 signaling activators, primary screen, cell-based, HTS, luciferase reporter; NIH 3T3 STAT1-luciferase reporter, IFN-gamma, luminescence; 100% = IFN-gamma alone, no compound; activation (% of control), % at 5.5 µM; 200,000 tested, 2.6% active; AID 932, 2007;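 active = activation above the screen-wide mean activation plus 3 SD, cut at about 130% in these data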;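 also: raw ratio to IFN-gamma control signal so 100% means no change and 0% no light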
# STAT3 act – IL-6 driven STAT3 reporter potentiators, primary screen, U3A cells, luciferase, luminescence, MLSCN library; activation (% of control), % at 5.6 µM; 190,000 tested, 0.91% active; IL-6 STAT3-luciferase reporter; 100% = signal with IL-6 EC80 alone;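 active = activation above the screen-wide mean of compound activation plus 3 SD, cut at about 130% in these data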;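 also: 0% = background luminescence of wells with medium and substrate only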
#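 Assay system – human STAT1-deficient U3A cells with stable STAT3-luciferase reporter · Also added – IL-6 (33 ng/mL) · Schedule – compound 1 h, then IL-6 6 h at 37 °C · Technique – reporter luminescence signal · Evaluation – % activation versus median of IL-6-stimulated wells · Benchmarks – IL-6-only wells as 100% reference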
# NF-kB neuron act – activators of NF-kB expression in neurons, primary screen, cell-based, HTS | fold change at 12.5 µM | 190,000 tested, 1.6% active | AID 1239, 2008 | human neuronal cells, NF-kB reporter expression; hits give high values; in the data active = fold change above about 3.3
# STAT3 inh – IL-6 driven STAT3 reporter inhibitors, primary screen, U3A cells, luciferase, luminescence, MLSCN library; IL-6 STAT3-luciferase reporter; host cell line lacks STAT1; 190,000 tested, 0.89% active; AID 862, 2007; inhibition, % at 5.5 µM;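 active = inhibition above the mean inhibition across all screened compounds plus 3 SD, cut at about 44% in these data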;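 also: 0% = DMSO only wells and 100% = 100 µM nifuroxazide control wells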
# APP 5'UTR act – activators of APP 5'UTR luciferase reporter, primary screen, SH-SY5Y cells; SH-SY5Y APP 5'UTR luciferase reporter, luminescence; zero percent = DMSO vehicle wells; activation, % at 2 µM; 190,000 tested, 1% active; AID 1276, 2008;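 active = activation above a set limit, based on mean plus 3 SD of controls, cut at about 140% in these data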
# STAT1 blocker – STAT1 signaling inhibitors, primary screen, cell-based, HTS, luciferase reporter; inhibition, % at 5.5 µM; NIH 3T3 STAT1-luciferase reporter, IFN-gamma, luminescence; 200,000 tested, 0.35% active;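 active = inhibition above a set limit, the mean inhibition across all tested compounds plus 3 SD, cut at about 34% in these data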;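 also: 0% = IFN-gamma with DMSO and 100% = IFN-gamma with 300 µM nifuroxazide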
# An asterisk follows results filed as active; . = not tested or not shown.
SMILES,STAT1 act,STAT3 act,NF-kB neuron act,STAT3 inh,APP 5'UTR act,STAT1 blocker
Cc1nn(-c2ccccc2)c(Cl)c1/C=N/Nc1nc2ccccc2n1C,145*,96,1.8,12,77,-49
Cc1ccc(NCC(=O)N/N=C/c2cc(O)ccc2[N+](=O)[O-])cc1,105,98,1.1,9,-6,-8
CCOc1ccc(C(=O)/C=C/Nc2ccc(S(=O)(=O)N=C(N)N)cc2)cc1,131*,104,1.4,-2,1,-34
CCOC(=O)N1CCN(C(=O)CCCOc2ccccc2)CC1,125,116,2,-17,81,-26
COC(=O)C1=C(C)NC(=O)C1(NC(=O)CN1CCCC1=O)C(F)(F)F (configuration not stated),97,97,1,5,3,3
CCCC(=O)Nc1ccc(-c2cnc(-c3ccc(NC(=O)CCC)cc3)nc2)cc1,107,101,0.89,-2,-1,-7
C#CCN1C(=O)S/C(=C/C=C/c2ccc(N(C)C)cc2)C1=O,136*,100,3.2,0,106,-40
Cc1ccc(Oc2nc(-c3cccnc3)nc3ccccc23)c([N+](=O)[O-])n1,98,96,1.2,10,-26,2
Cc1ccc(N=CC2=C(O)CC(c3ccc(Cl)cc3)CC2=O)cc1 (configuration not stated),104,94,1.1,11,-5,-5
COc1cc(/C=C2/NC(=O)N(Cc3ccccc3F)C2=O)cc(OC)c1O,109,99,0.8,6,-1,-11
CCc1nnc(NC(=O)C2Cc3ccccc3CN2S(=O)(=O)CC)s1 (configuration not stated),100,90,1.3,17,4,1
Clc1ncnc2c1oc1ccccc12,142*,134*,3.1,-39,86,-47
N/C(=N\OC(=O)c1ccc(F)cc1)c1ccc(Br)cc1,128,87,2,19,52,-33
O=C(Nc1cc2cc([N+](=O)[O-])ccc2oc1=O)c1cccs1,122,101,1,5,6,-24
c1ccc2oc(-c3csc(NCC4CCCO4)n3)cc2c1 (configuration not stated),148*,81,9.1*,27,169*,-52
CC(C)=CC(=O)Nc1ccc(Cl)cc1,132*,100,3.3*,4,184*,-37
CCOc1ccc(C(=O)N/N=C/c2ccccc2[N+](=O)[O-])cc1,134*,95,2,10,140*,-38
Cn1cccc1C(=O)Nc1nc(-c2ccccn2)cs1,135*,91,5.1*,17,43,-39
CCN(CC)C(=O)CSc1ncnc2sc(-c3ccccc3)cc12,111,111,1.6,-11,32,-12
CCCCOc1cccc(C(=O)NNC(=S)NC2CCCCC2)c1,103,100,1.1,6,.,-3
Cc1nn(C)c(C)c1CNC(=O)Nc1ccc(Cl)cc1,129*,104,2,-2,55,-33
O=C(Nc1nc2ccccc2s1)c1cc2c(s1)-c1ccccc1OC2,122,103,2,5,5,-24
Cn1ncc(N=Cc2ccc([N+](=O)[O-])cc2)c1C(=O)N1CCOCC1,99,95,1.4,6,-3,1
Cc1c(C(=O)NC2=NCCS2)oc2ccccc12,137*,90,7.6*,15,106,-40
Cc1ccc(-n2nc(C)c3c2OC(N)=C(C#N)C3c2ccccc2F)cc1 (configuration not stated),84,146*,1,-43,-47,18
SMILES,STAT1 act,STAT3 act,NF-kB neuron act,STAT3 inh,APP 5'UTR act,STAT1 blocker
Cc1cccc(NC(=O)/C=C/c2cccs2)n1,149*,79,5*,30,170*,-54
Nc1nnc(SCc2coc(-c3ccc(Cl)cc3)n2)s1,143*,96,1.9,6,46,-47
C(=C\c1ccccc1)/C=N/Nc1nc2ccccc2[nH]1,148*,108,4.5*,-15,137*,-53
COc1n[nH]c(C(=O)Nc2nc3ccccc3s2)c1[N+](=O)[O-],134*,123,1.5,-22,17,-41
Cc1ccc(-c2noc(CSc3ccccc3)n2)cc1,118,102,4.4*,0,170*,-19
COc1cc(NC(=O)c2cccs2)c(C(=O)OCC(=O)c2cc(C)n(-c3ccc(F)cc3)c2C)cc1OC,101,99,0.99,1,17,-1
COc1ccc(C(=O)OCC(=O)N2CCCC2=O)c(OC)c1,139*,104,1.1,0,3,-45
N/C(=N\OC(=O)Cc1ccccc1)c1cccc(Br)c1,116,96,.,10,0,-17
O=C(N/N=C/c1ccc(Br)s1)Nc1ccccc1,130*,88,1.7,19,21,-33
CCOc1ccc2nc(NC(=O)CSc3ccc(Cl)cc3)sc2c1,97,104,1.1,-3,-14,3
Cc1ccc(C)c(C(=O)CSc2nnnn2C(C)C)c1,109,90,1.7,16,-14,-10
Cc1cc(C)c2c(N=NN3CCOCC3)[nH]nc2n1,106,93,1,8,-2,-7
CSC1=NCCN1S(=O)(=O)c1ccccc1,101,99,0.94,3,3,-2
CCc1ccc(NC(=O)Cn2c3[n+](c4c(F)c(F)ccc42)CCCCC3)cc1,112,104,1.4,0,-9,-11
CCOC(=O)c1cc2c(ccn2-c2ccc(F)cc2)n1CC(=O)NC(C)(C)C,100,93,1.1,15,3,-3
Cc1cccc(-c2nc3cc([N+](=O)[O-])ccc3o2)c1,116,87,3.5*,19,82,-19
CC(C)c1cc(C(=O)Nc2cccc(Cl)c2)no1,124,74,11*,39,187*,-26
Cc1ccc(-c2nnc(CCC(=O)N(C)Cc3nccs3)o2)s1,117,100,2.4,3,10,-20
O=C(CSc1nc2ccccc2[nH]1)N1CCCCC1,130*,94,2.2,10,44,-33
Cc1ccc(C2=NN(C(=O)CN3C(=O)c4ccccc4S3(=O)=O)C(c3ccco3)C2)cc1 (configuration not stated),104,97,0.81,5,-8,-5
Brc1ccc(-c2nc(-c3ccccc3)no2)o1,149*,114,4.1*,-12,143*,-53
CC(C)OCCCNc1ncnc2c1cnn2-c1ccccc1,128,83,6*,27,194*,-31
O=C(Cc1ccc([N+](=O)[O-])cc1)Nc1nnc(C2CC2)s1,98,97,1.2,6,7,3
Cc1cccn2c(N)c(-c3ccccc3)nc12,102,134*,1.3,-35,18,-2
CC(C)c1ccc(NC(=O)COc2ccc(F)cc2C(=O)c2cnn(-c3ccccc3)c2)cc1,140*,147*,1.4,-60,96,-42
